Experimental findings from PubChem BioAssay are described below.

The nature of assay [1]: Her2 expression decrease, cell viability multiplex – SKBR3 breast tumor cells, AlphaScreen, ATP viability, primary screen (AID 461).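 For Her2 level: lower value means less Her2 protein in the cells.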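 For viability: percent of carrier control wells set as 100% viability.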 The note with it: SKBR3 Her2 protein level, 18-24 h, measured here: SKBR3 viability, ATP luminescence, at 10 µM. Background: In Alpha technology, singlet oxygen from a donor bead excites a nearby acceptor bead.
In assay [2] the target is Receptor tyrosine-protein kinase erbB-2 (Homo sapiens) (UniProt P04626). The description is as above. The note with it: 18-24 h, at 10 µM, stronger effect = lower value.
Chain of Receptor tyrosine-protein kinase erbB-2 (Homo sapiens) (P04626 whole entry, looked up): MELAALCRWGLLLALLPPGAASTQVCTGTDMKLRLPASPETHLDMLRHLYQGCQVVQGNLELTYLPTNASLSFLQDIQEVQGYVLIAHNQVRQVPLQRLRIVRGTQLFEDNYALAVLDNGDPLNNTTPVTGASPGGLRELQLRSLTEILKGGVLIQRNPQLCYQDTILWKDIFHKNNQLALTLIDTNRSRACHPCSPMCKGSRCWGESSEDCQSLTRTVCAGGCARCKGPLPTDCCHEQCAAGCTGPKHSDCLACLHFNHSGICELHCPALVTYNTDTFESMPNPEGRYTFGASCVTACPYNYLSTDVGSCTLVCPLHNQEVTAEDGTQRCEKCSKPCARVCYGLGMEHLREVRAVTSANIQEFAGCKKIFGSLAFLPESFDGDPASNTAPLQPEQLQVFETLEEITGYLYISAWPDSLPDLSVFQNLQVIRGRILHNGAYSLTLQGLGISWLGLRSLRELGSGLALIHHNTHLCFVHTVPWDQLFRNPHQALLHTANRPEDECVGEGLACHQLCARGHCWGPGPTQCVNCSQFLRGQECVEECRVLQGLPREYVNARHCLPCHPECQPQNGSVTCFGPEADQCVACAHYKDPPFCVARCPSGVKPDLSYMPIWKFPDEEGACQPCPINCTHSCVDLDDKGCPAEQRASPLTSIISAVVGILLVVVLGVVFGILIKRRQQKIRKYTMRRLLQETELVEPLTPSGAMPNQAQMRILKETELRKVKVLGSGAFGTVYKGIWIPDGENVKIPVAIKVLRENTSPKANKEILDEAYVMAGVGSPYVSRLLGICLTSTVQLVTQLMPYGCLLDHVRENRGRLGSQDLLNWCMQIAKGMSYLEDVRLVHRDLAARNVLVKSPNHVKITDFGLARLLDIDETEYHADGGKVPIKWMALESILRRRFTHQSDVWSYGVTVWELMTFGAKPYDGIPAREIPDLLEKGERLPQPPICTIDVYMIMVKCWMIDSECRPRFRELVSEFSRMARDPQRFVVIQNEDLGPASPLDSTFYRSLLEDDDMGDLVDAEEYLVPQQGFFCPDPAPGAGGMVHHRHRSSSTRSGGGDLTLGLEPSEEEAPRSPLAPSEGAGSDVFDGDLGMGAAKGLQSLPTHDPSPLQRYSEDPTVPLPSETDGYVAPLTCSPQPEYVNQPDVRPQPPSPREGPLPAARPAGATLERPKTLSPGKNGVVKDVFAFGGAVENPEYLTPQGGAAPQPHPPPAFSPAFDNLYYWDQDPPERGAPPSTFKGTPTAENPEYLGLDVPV
Assay [3] can be described thus: reduced viability of SK-BR-3 breast cancer cells – cell-based, 24 h, human, pilot screen (AID 572;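 active = viability at or below 10% of carrier control in both of two separate runs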;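 note: compound exposure lasted between 18 and 24 h rather than exactly 24 h; 100% = carrier-treated control wells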). The settings on record: SK-BR-3 viability, CellTiter-Glo luminescence, at 10 µM, stronger effect = lower value.
Assay [4] is described as follows: HUVEC growth inhibition – cell-based, human, primary screen (AID 575;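 active = viability at or below 30% in both replicate assays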;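 note: 100% = median of untreated cell wells with 0.1% DMSO on each plate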). The note with it: HUVEC proliferation, CellTiter-Glo luminescence, 72 h; at 10 µM; stronger effect = lower value. The procedure, abridged:
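Assay system: primary human umbilical vein endothelial cells / Buffer or medium: endothelial basal medium with 2% FBS plus growth supplements / Compound dosing: one dose, 10 µM final, 0.1% DMSO / Timing: 72 h treatment at 37 °C / Signal: CTG luminescence / Benchmarks: 32 DMSO-only cell-control wells (high), 32 MePR drug-control wells (low) per plate / Plate: collagen-coated 384-well format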
(Cellular ATP, detected with luciferase, serves as a proxy for viable cell number.)

Assay [5] can be described thus: H69AR cell proliferation blockers – human, duplicate replicates, primary screen (AID 580;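 active = viability at or under a set limit in both replicates, limit being median viability minus 3 SD, cut at about 48% in these data, passing the limit was not always enough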;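 note: 100% = mean luminescence of untreated wells and 0% = no signal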). The note with it: H69AR lung tumor cells viability, ATP luminescence, 72 h; at 10 µM; stronger effect = lower value.
Assay [6] can be described thus: MRP1 drug-resistance reversers in H69AR cells – cell-based, doxorubicin co-treatment, pilot screen (AID 601;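 active = viability loss from added drug above about 55%, and viability with drug at most 40%, in both replicates, limit read from the data, passing the limit was not always enough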). The note with it: CellTiter-Glo, 72 h, at 10 µM; for differential viability (reversal): stronger effect = higher value.
Assay [7] in a line: yeast transport mutant growth inhibition pilot in 384-well plates, post-Golgi transport modulator project (AID 636; in the data active = inhibition above about 31%). The settings on record: absorbance 615 nm, about 18 h, stronger effect = higher value.
A short description of assay [8]: growth suppression of yeast trafficking mutant, preliminary HTS, modulators of trafficking downstream of Golgi apparatus project, 1536-format plate, OD 615 nm (AID 637; in the data active = inhibition above about 30%). The note with it: yeast transport mutant growth, absorbance 615 nm, 18 h; stronger effect = higher value.
[9] abbreviates: H69AR cells + 2 uM doxorubicin, measured here: viability with 2 uM doxorubicin, stronger effect = lower value.
The mark [10] stands for this setting: H69AR cells, compound alone cytotoxicity.

Active and inactive are the calls of the source.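 Rule for the calls, unless noted: active = Her2 level under about 52% in both replicate screens, with viability over 70% of control (limit read from the data); inconclusive = Her2 under the limit in one screen only, or viability under 70%; inactive = Her2 level above the set limit.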

For orientation: viability means a read-out of living cells in per cent, often relative to untreated cells. For orientation: inhibition means the relative decrease from the control value, in per cent.

With `O=C(OCC(=O)N1CCC(Cc2ccccc2)CC1)c1ccc[nH]c1=O`, the viability is 80.5% in assay [1]; 80.5% (inactive) in assay [3]; 117% (inactive) in assay [4]; 92.6% (inactive) in assay [5]; 90.4% in assay [6] (setting [9]); 92.6% in assay [6] (setting [10]). Further, in assay [2], the Her2 level is 102% (inactive). Also, the differential viability (reversal) in assay [6] (H69AR cells + 2 uM doxorubicin) was 2.25% (inactive). Besides, the inhibition is 0.13% (inactive) in assay [7] and -12.3% (inactive) in assay [8].

As for `COc1ccc(-c2nnc(SCC#N)o2)cc1`, the viability in assay [1] is 104%; in assay [3] it was 104% (inactive); in assay [4], 107% (inactive); in assay [5], 103% (inactive); in assay [6] (setting [9]) it was 89.1%; in assay [6] (setting [10]) it was 103%. The Her2 level in assay [2] is 91.5% (inactive). In assay [6] (H69AR cells + 2 uM doxorubicin), the differential viability (reversal) was 13.6% (inactive). Also, the inhibition is -5.47% (inactive) in assay [7] and 0.65% (inactive) in assay [8].

Take `CCC(C)(C)NC(=O)C(c1ccco1)N(C(=O)Cn1nnc2ccccc21)c1ccc2c(c1)OCO2` (stereo not given): the viability in assay [1] is 92.5%; in assay [3] it was 92.5% (inactive); in assay [4], 78.1% (inactive); in assay [5], 105% (inactive); in assay [6] (setting [9]) it was 85.9%; in assay [6] (setting [10]) it was 105%. For the same molecule, in assay [2], the Her2 level is 85% (inactive). Further, the differential viability (reversal) in assay [6] (H69AR cells + 2 uM doxorubicin) is 18.9% (inactive). For the same molecule, the inhibition was -0.53% (inactive) in assay [7] and -1.13% (inactive) in assay [8].

As to `O=C(c1ccc(-c2cccc(C(F)(F)F)c2)o1)N1CCOCC1`, the viability in assay [1] was 95.5%; in assay [3] it was 95.5% (inactive); in assay [4] it was 72.8% (inactive); in assay [5], 92.7% (inactive); in assay [6] (setting [9]), 76.6%; in assay [6] (setting [10]) it was 92.7%. Further, the Her2 level in assay [2] is 118% (inactive). Also, the differential viability (reversal) in assay [6] (H69AR cells + 2 uM doxorubicin) was 16.1% (inactive). Also, the inhibition is -4.8% (inactive) in assay [7] and -2.58% (inactive) in assay [8].

As for `CCC1SC2=NC(C)=C(C(=O)OC)C(c3ccc(C)cc3)N2C1=O` (stereo not given), the viability in assay [1] was 94%; in assay [3] it was 94% (inactive); in assay [4] it was 109% (inactive); in assay [5], 99.6% (inactive); in assay [6] (setting [9]), 90.6%; in assay [6] (setting [10]) it was 99.6%. Besides, in assay [2], the Her2 level is 96% (inactive). Moreover, in assay [6] (H69AR cells + 2 uM doxorubicin), the differential viability (reversal) was 9% (inactive). Further, the inhibition is -3.51% (inactive) in assay [7] and -1.59% (inactive) in assay [8].

With `CC(=O)c1ccc(NC(=O)c2noc3c2CCCCC3)cc1`, the viability in assay [1] was 126%; in assay [3] it was 126% (inactive); in assay [4] it was 114% (inactive); in assay [5], 98% (inactive); in assay [6] (setting [9]) it was 80.6%; in assay [6] (setting [10]), 98%. For the same molecule, the Her2 level in assay [2] is 88% (inactive). The differential viability (reversal) in assay [6] (H69AR cells + 2 uM doxorubicin) is 17.3% (inactive). The inhibition in assay [7] was -5.26% (inactive); in assay [8], 0.73% (inactive).

For the molecule `CCC(=O)c1ccc(OC(=O)c2ccc(Br)o2)cc1`, the viability in assay [1] is 102%; in assay [3], 102% (inactive); in assay [4], 98% (inactive); in assay [5] it was 108% (inactive); in assay [6] (setting [9]), 99.9%; in assay [6] (setting [10]), 108%. For the same molecule, the Her2 level in assay [2] is 78.5% (inactive). Also, in assay [6] (H69AR cells + 2 uM doxorubicin), the differential viability (reversal) is 8.45% (inactive). Moreover, the inhibition was -4.67% (inactive) in assay [7] and 8.2% (inactive) in assay [8].

`COC(=O)CSc1nc2ncc(Cl)cc2[nH]1`: the viability in assay [1] was 101%; in assay [3], 101% (inactive); in assay [4], 89.3% (inactive); in assay [5], 89.8% (inactive); in assay [6] (setting [9]) it was 88.7%; in assay [6] (setting [10]), 89.8%. For the same molecule, the Her2 level in assay [2] was 92.5% (inactive). The differential viability (reversal) in assay [6] (H69AR cells + 2 uM doxorubicin) is 1.08% (inactive). Also, the results for the inhibition in assay [7] and in assay [8] were -5.06% (inactive) and 1.15% (inactive), respectively.

For the molecule `O=C(c1ccco1)N1CCN(C(=O)c2cc3c(s2)-c2ccccc2OC3)CC1`, the viability was 91% in assay [1]; 91% (inactive) in assay [3]; 107% (inactive) in assay [4]; 97% (inactive) in assay [5]; 94.2% in assay [6] (setting [9]); 97% in assay [6] (setting [10]). For the same molecule, the Her2 level in assay [2] was 113% (inactive). For the same molecule, the differential viability (reversal) in assay [6] (H69AR cells + 2 uM doxorubicin) was 2.87% (inactive). The inhibition is 0.13% (inactive) in assay [7] and -1.64% (inactive) in assay [8].

In the case of `Clc1cc2c(c(Cn3cnc4ccccc43)c1)OCOC2`, the viability is 109% in assay [1]; 109% (inactive) in assay [3]; 87.8% (inactive) in assay [4]; 98% (inactive) in assay [5]; 91.6% in assay [6] (setting [9]); 98% in assay [6] (setting [10]). Besides, the Her2 level in assay [2] was 106% (inactive). The differential viability (reversal) in assay [6] (H69AR cells + 2 uM doxorubicin) was 6.4% (inactive). The inhibition was -3.33% (inactive) in assay [7] and -5.57% (inactive) in assay [8].

For the molecule `Cc1ccc(C(=O)N2CCCC(c3nc4c(nnn4Cc4ccccc4)c(=O)[nH]3)C2)cc1` (stereo not given), the viability in assay [1] was 80.5%; in assay [3], 80.5% (inactive); in assay [4] it was 110% (inactive); in assay [5], 83.4% (inactive); in assay [6] (setting [9]), 58.9%; in assay [6] (setting [10]), 83.4%. Further, the Her2 level in assay [2] is 105% (inactive). The differential viability (reversal) in assay [6] (H69AR cells + 2 uM doxorubicin) is 24.5% (inactive). The inhibition was -3.08% (inactive) in assay [7] and 7.33% (inactive) in assay [8].

As for `O=C1C(C=NCCCn2ccnc2)=C(O)c2ccccc21`, the viability in assay [1] was 83%; in assay [3], 83% (inactive); in assay [4], 105% (inactive); in assay [5], 99.2% (inactive); in assay [6] (setting [9]), 82%; in assay [6] (setting [10]), 99.2%. In addition, the Her2 level in assay [2] is 82.5% (inactive). Moreover, the differential viability (reversal) in assay [6] (H69AR cells + 2 uM doxorubicin) is 17.2% (inactive). The inhibition was -5.14% (inactive) in assay [7] and -1.75% (inactive) in assay [8].

Take `CCOC(=O)c1sc(C)c2c1NC(C)(c1cccs1)NC2=O` (stereo not given): the viability in assay [1] was 105%; in assay [3] it was 105% (inactive); in assay [4], 83.6% (inactive); in assay [5], 82.5% (inactive); in assay [6] (setting [9]), 90.6%; in assay [6] (setting [10]), 82.5%. Besides, the Her2 level in assay [2] is 96.5% (inactive). Also, the differential viability (reversal) in assay [6] (H69AR cells + 2 uM doxorubicin) is -8.16% (inactive). The results for the inhibition in assay [7] and in assay [8] were -1.73% (inactive) and -6.94% (inactive), respectively.

`O=C(c1ccco1)N1CCN(C(=O)C2CCN(S(=O)(=O)c3cccc4nsnc34)CC2)CC1`: the viability was 98.5% in assay [1]; 98.5% (inactive) in assay [3]; 104% (inactive) in assay [4]; 83.5% (inactive) in assay [5]; 75% in assay [6] (setting [9]); 83.5% in assay [6] (setting [10]). In assay [2], the Her2 level is 102% (inactive). Further, the differential viability (reversal) in assay [6] (H69AR cells + 2 uM doxorubicin) is 8.47% (inactive). Further, the inhibition was -4.27% (inactive) in assay [7] and -1.48% (inactive) in assay [8].

As for `Cc1nc(N2CCC(C)CC2)c2c(C)c(C(=O)O)sc2n1`, the viability is 100% in assay [1]; 100% (inactive) in assay [3]; 74.2% (inactive) in assay [4]; 84.9% (inactive) in assay [5]; 81.3% in assay [6] (setting [9]); 84.9% in assay [6] (setting [10]). In addition, in assay [2], the Her2 level is 77% (inactive). In assay [6] (H69AR cells + 2 uM doxorubicin), the differential viability (reversal) is 3.62% (inactive). In addition, the figures for the inhibition in assay [7] and in assay [8] were -4.74% (inactive) and -6.33% (inactive), respectively.

Consider `CC1CCN(S(=O)(=O)c2ccc(NC(=O)CSc3nnnn3C)cc2)CC1`, for which the viability in assay [1] was 94.5%; in assay [3] it was 94.5% (inactive); in assay [4] it was 76.3% (inactive); in assay [5], 101% (inactive); in assay [6] (setting [9]), 78.7%; in assay [6] (setting [10]), 101%. For the same molecule, in assay [2], the Her2 level is 103% (inactive). Moreover, in assay [6] (H69AR cells + 2 uM doxorubicin), the differential viability (reversal) was 22% (inactive). Also, the inhibition in assay [7] was -5.92% (inactive); in assay [8], -3.49% (inactive).
